Where “and” joins values, the source holds several entries; their conditions need not be identical. Equal entries are not always repeated.
System: HEK-293T
Assay: Multiplex assay against HEK293T
Type: toxicity, cell-based
Conditions: human
How it was run: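 Four dyes were applied at seeding to live cells: Hoechst33342, BioTracker Green Microtubule Cytoskeleton Dye, MitoTracker Red and Annexin V Alexa Fluor 680. Imaging after compound addition used a CQ1 microscope at 37°C and 5% CO2. CellPathfinder machine-learning gating then sorted cells into Hoechst high-intensity objects or normal cells, normal cells into healthy, pyknosed or fragmented nuclei, and pyknosed cells into mitotic or apoptotic, with tubulin, mitochondrial-mass and membrane-permeability phenotypes given as per cents of healthy-nucleus cells.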

[1] = 12 h, 1 µM, compound concentration 1 uM
[2] = 12 h, 10 µM, compound concentration 10 uM
[3] = 24 h, 1 µM, compound concentration 1 uM
[4] = 24 h, 10 µM, compound concentration 10 uM
[5] = 48 h, 1 µM, compound concentration 1 uM
[6] = 48 h, 10 µM, compound concentration 10 uM

## CC(C)(C)c1ccc(S(=O)(=O)Nc2ccc(Cl)cc2C(=O)c2cc[n+]([O-])cc2)cc1 [VERCIRNON]
[1]
  Population Apoptotic (%): 32% and 52%
  Population Fragmented Nuclei (%): 10% and 5%
  Population Healthy Nuclei (%): 77% and 84%
  Population Hoechst High Intensity Objects (%): 7%
  Population Membrane Permeable-Phenotype (%): 0%
  Population Mitochondria Different-Phenotype (%): 33% and 51%
  Population Mitotic Cells (%): 68% and 47%
  Population Normal (%): 92%
  Population Pyknosed Nuclei (%): 12% and 10%
  Population Tubulin-Different-Phenotype (%): 21% and 22%
  Total Cell Count: 428 and 424
[2]
  Population Apoptotic (%): 30% and 39%
  Population Fragmented Nuclei (%): 6% and 4%
  Population Healthy Nuclei (%): 83% and 82%
  Population Hoechst High Intensity Objects (%): 6% and 5%
  Population Membrane Permeable-Phenotype (%): 0% and 1%
  Population Mitochondria Different-Phenotype (%): 35% and 51%
  Population Mitotic Cells (%): 69% and 60%
  Population Normal (%): 93% and 94%
  Population Pyknosed Nuclei (%): 10% and 13%
  Population Tubulin-Different-Phenotype (%): 37% and 27%
  Total Cell Count: 451 and 344
[3]
  Population Apoptotic (%): 41% and 28%
  Population Fragmented Nuclei (%): 8%
  Population Healthy Nuclei (%): 81%
  Population Hoechst High Intensity Objects (%): 6% and 5%
  Population Membrane Permeable-Phenotype (%): 0%
  Population Mitochondria Different-Phenotype (%): 21% and 32%
  Population Mitotic Cells (%): 58% and 71%
  Population Normal (%): 93% and 94%
  Population Pyknosed Nuclei (%): 9%
  Population Tubulin-Different-Phenotype (%): 15% and 16%
  Total Cell Count: 522 and 521
[4]
  Population Apoptotic (%): 22% and 28%
  Population Fragmented Nuclei (%): 10% and 7%
  Population Healthy Nuclei (%): 77% and 82%
  Population Hoechst High Intensity Objects (%): 3% and 5%
  Population Membrane Permeable-Phenotype (%): 1% and 0%
  Population Mitochondria Different-Phenotype (%): 15% and 31%
  Population Mitotic Cells (%): 77% and 71%
  Population Normal (%): 96% and 94%
  Population Pyknosed Nuclei (%): 12% and 9%
  Population Tubulin-Different-Phenotype (%): 20% and 23%
  Total Cell Count: 594 and 437
[5]
  Population Apoptotic (%): 28% and 32%
  Population Fragmented Nuclei (%): 16% and 14%
  Population Healthy Nuclei (%): 76% and 81%
  Population Hoechst High Intensity Objects (%): 2%
  Population Membrane Permeable-Phenotype (%): 0% and 2%
  Population Mitochondria Different-Phenotype (%): 16% and 14%
  Population Mitotic Cells (%): 71% and 67%
  Population Normal (%): 97%
  Population Pyknosed Nuclei (%): 7% and 4%
  Population Tubulin-Different-Phenotype (%): 13% and 12%
  Total Cell Count: 834 and 877
[6]
  Population Apoptotic (%): 21% and 25%
  Population Fragmented Nuclei (%): 13% and 12%
  Population Healthy Nuclei (%): 81% and 80%
  Population Hoechst High Intensity Objects (%): 3% and 2%
  Population Membrane Permeable-Phenotype (%): 2% and 1%
  Population Mitochondria Different-Phenotype (%): 12% and 18%
  Population Mitotic Cells (%): 78% and 75%
  Population Normal (%): 96% and 97%
  Population Pyknosed Nuclei (%): 5% and 7%
  Population Tubulin-Different-Phenotype (%): 14% and 15%
  Total Cell Count: 929 and 586

## O=C(NCCNCC(O)COc1ccc(O)cc1)N1CCOCC1.O=C(NCCNCC(O)COc1ccc(O)cc1)N1CCOCC1.O=C(O)/C=C/C(=O)O (configuration not stated) [XAMOTEROL FUMARATE]
[1]
  Population Apoptotic (%): 39% and 60%
  Population Fragmented Nuclei (%): 5%
  Population Healthy Nuclei (%): 79% and 76%
  Population Hoechst High Intensity Objects (%): 4% and 14%
  Population Membrane Permeable-Phenotype (%): 0%
  Population Mitochondria Different-Phenotype (%): 39% and 57%
  Population Mitotic Cells (%): 60% and 39%
  Population Normal (%): 95% and 85%
  Population Pyknosed Nuclei (%): 14% and 17%
  Population Tubulin-Different-Phenotype (%): 26% and 21%
  Total Cell Count: 339 and 271
[2]
  Population Apoptotic (%): 35% and 29%
  Population Fragmented Nuclei (%): 7% and 4%
  Population Healthy Nuclei (%): 83% and 86%
  Population Hoechst High Intensity Objects (%): 6% and 5%
  Population Membrane Permeable-Phenotype (%): 0%
  Population Mitochondria Different-Phenotype (%): 39% and 62%
  Population Mitotic Cells (%): 65% and 70%
  Population Normal (%): 93% and 94%
  Population Pyknosed Nuclei (%): 8% and 9%
  Population Tubulin-Different-Phenotype (%): 19% and 23%
  Total Cell Count: 499 and 406
[3]
  Population Apoptotic (%): 26% and 45%
  Population Fragmented Nuclei (%): 8% and 9%
  Population Healthy Nuclei (%): 78% and 80%
  Population Hoechst High Intensity Objects (%): 6% and 13%
  Population Membrane Permeable-Phenotype (%): 0%
  Population Mitochondria Different-Phenotype (%): 18% and 38%
  Population Mitotic Cells (%): 73% and 54%
  Population Normal (%): 93% and 86%
  Population Pyknosed Nuclei (%): 12% and 10%
  Population Tubulin-Different-Phenotype (%): 17% and 15%
  Total Cell Count: 475 and 366
[4]
  Population Apoptotic (%): 21% and 33%
  Population Fragmented Nuclei (%): 9% and 7%
  Population Healthy Nuclei (%): 79% and 85%
  Population Hoechst High Intensity Objects (%): 5% and 4%
  Population Membrane Permeable-Phenotype (%): 0%
  Population Mitochondria Different-Phenotype (%): 25% and 42%
  Population Mitotic Cells (%): 78% and 66%
  Population Normal (%): 94% and 95%
  Population Pyknosed Nuclei (%): 11% and 7%
  Population Tubulin-Different-Phenotype (%): 12% and 17%
  Total Cell Count: 632 and 542
[5]
  Population Apoptotic (%): 21% and 41%
  Population Fragmented Nuclei (%): 14% and 11%
  Population Healthy Nuclei (%): 77% and 81%
  Population Hoechst High Intensity Objects (%): 2% and 4%
  Population Membrane Permeable-Phenotype (%): 2% and 0%
  Population Mitochondria Different-Phenotype (%): 11% and 18%
  Population Mitotic Cells (%): 78% and 58%
  Population Normal (%): 97% and 95%
  Population Pyknosed Nuclei (%): 7% and 6%
  Population Tubulin-Different-Phenotype (%): 9% and 10%
  Total Cell Count: 918 and 526
[6]
  Population Apoptotic (%): 17% and 25%
  Population Fragmented Nuclei (%): 15% and 16%
  Population Healthy Nuclei (%): 79% and 77%
  Population Hoechst High Intensity Objects (%): 0% and 2%
  Population Membrane Permeable-Phenotype (%): 1% and 0%
  Population Mitochondria Different-Phenotype (%): 13% and 16%
  Population Mitotic Cells (%): 82% and 74%
  Population Normal (%): 99% and 97%
  Population Pyknosed Nuclei (%): 5%
  Population Tubulin-Different-Phenotype (%): 6% and 10%
  Total Cell Count: 1116 and 827
